AHR act: activates the human aryl hydrocarbon receptor. activation, % at 5 µM. P35869. 320,000 tested, 2.5% active. AID 2796. AHR-responsive luciferase reporter cells, luminescence; in the data active = activation above about 47%;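 note: 0% = vehicle wells and 100% = reference agonist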
FXN GAA850 act: frataxin GAA850 promoter activation. HEK293 lucGAA850 FXN promoter luciferase reporter, 24 h; percent of 10 µM SAHA response. activation, % at 6 µM. 360,000 tested, 0.56% active;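 active = activation above the average of all compounds screened plus 3 SD, cutoff fixed separately per campaign, cut at about 7.5% in these data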;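 note: 0% = DMSO wells and 100% = 10 µM SAHA wells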
MC4R ag barr: human MC4R agonism via beta-arrestin. P32245. U2OS MC4R beta-arrestin complementation, luminescence; percent of melanotan II response, DMSO zero. activation, % at 8.9 µM. 360,000 tested, 0.98% active;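 active = activation above a per-plate cutoff, the mean activation of sample wells on that plate plus 3 SD, cut at about 8% in these data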
MC4R antag cAMP: antagonists of human melanocortin 4 receptor (MC4R) | P32245 | MC4R-expressing cells, MTII-stimulated cAMP, LANCE TR-FRET | inhibition, % at 6.5 µM | 360,000 tested, 0.48% active;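 active = inhibition above its plate's cutoff, the mean of tested wells on that plate plus 3 SD, cut at about 29% in these data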;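 note: 0% = Melanotan II alone and 100% = Melanotan II plus saturating MCL0020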
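System: U2OS cells stably expressing human melanocortin 4 receptor (MC4R). Reagent: Melanotan II challenge after compound preincubation. Doses: 6.5 µM. Times: 30-min compound, 1-h challenge, 1-h detection, room temperature. Measured by: TR-FRET with Eu-cAMP and labeled anti-cAMP, 671 nm. Replicates: singlicate.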
m5-HT2A agonist: activates the mouse 5-HT2A serotonin receptor | P35363 | CHO-K1 mHTR2A beta-arrestin complementation, luminescence; percent of 30 µM serotonin response | activation, % at 7.6 µM | 360,000 tested, 0.66% active;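 active = activation above a run cutoff, the mean activation of all tested compounds plus 3 SD, cut at about 14% in these data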;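 note: 0% = plate median of compound wells and 100% = 30 µM serotonin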
Target sequence (P35363 whole entry, looked up): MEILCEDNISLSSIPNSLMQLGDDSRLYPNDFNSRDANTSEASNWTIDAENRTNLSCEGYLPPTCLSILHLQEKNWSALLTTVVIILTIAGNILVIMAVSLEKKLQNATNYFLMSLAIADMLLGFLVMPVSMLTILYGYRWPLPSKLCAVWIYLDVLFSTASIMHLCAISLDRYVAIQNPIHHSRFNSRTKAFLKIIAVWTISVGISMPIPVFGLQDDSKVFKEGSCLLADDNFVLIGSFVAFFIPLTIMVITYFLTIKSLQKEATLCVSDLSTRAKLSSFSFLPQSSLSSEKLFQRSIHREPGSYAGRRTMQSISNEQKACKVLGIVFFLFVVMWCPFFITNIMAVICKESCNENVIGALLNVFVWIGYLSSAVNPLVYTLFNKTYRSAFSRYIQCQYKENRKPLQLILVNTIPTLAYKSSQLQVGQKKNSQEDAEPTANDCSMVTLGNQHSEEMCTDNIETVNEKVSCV
OPRM1 ag: OPRM1 agonism in mouse HTR2A counterscreen; 2,300 tested, 5.3% active; AID 624380; shares compounds with m5-HT2A agonist; U2OS OPRM1 beta-arrestin PathHunter, luminescence; DMSO 0%, DAMGO 9.3 µM 100%; activation, % at 9.3 µM;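 active = mean activation above the mean of DMSO-only wells plus 3 SD, cut at about 0.5% in these data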
HTR2A ag conf: confirmation of mouse HTR2A serotonin receptor agonists; 2,300 tested, 19% active; shares compounds with m5-HT2A agonist; CHO-K1 PathHunter beta-arrestin recruitment, luminescence; DMSO 0%, 30 µM serotonin 100%; AID 624381; activation, % at 7.6 µM;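 active = mean activation across triplicates above the hit threshold derived in the original primary screen, cut at about 15% in these data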
* = called active by the depositor; · = no result given. Sampled rows, rich in hits. Any-hit rate of the full collection: about 4.7%.

SMILES	AHR act	FXN GAA850 act	MC4R ag barr	MC4R antag cAMP	m5-HT2A agonist	OPRM1 ag	HTR2A ag conf
CC(C)CC(NS(=O)(=O)OCC(Cl)(Cl)Cl)c1ccccc1 (stereo not drawn)	3	1	2	-1	20*	0.9*	-1
CC1(C(=O)NS(=O)(=O)c2cccs2)CCN1C(=O)c1ccccc1CCc1ccccc1 (stereo not drawn)	·	-3	1	5	1	·	·
CCCn1c(=O)c2[nH]c(-c3ccc(OCC(=O)Nc4ccc(C#N)cc4)cc3)nc2n(CCC)c1=O	1	0	-1	5	16*	0	-4
C=CCOC(=O)COc1ccc2c3c(c(=O)oc2c1)CCCC3	·	2	3	-1	16*	-1	-3
Nc1c(C(=O)c2ccccc2)sc(Nc2ccccc2)c1S(=O)(=O)c1ccccc1	-1	2	-3	12	-8	·	·
O=C(CC1(O)C(=O)Nc2ccccc21)c1ccccc1O (stereo not drawn)	11	0	0	2	21*	-1	-3
Cc1cccc(N2CCN(CC(O)COc3ccc4ccccc4c3)CC2)c1 (stereo not drawn)	·	-1	1	4	15*	0	53*
O=C(C[C@@H]1C=C[C@H](NC(=O)Cc2ccccn2)[C@@H](CO)O1)NCCc1ccccc1	·	·	·	·	4	·	·
CC(=O)Nc1ccc(S(=O)(=O)Nc2cccc(-n3c(C)nc4ccccc4c3=O)c2)cc1	-3	0	-2	-3	3	·	·
CCOc1ccc(NC(=O)CN(C)C(=O)c2ccccc2-n2cnnn2)cc1OCC	12	2	1	-3	-9	·	·
Cc1ccc2c(c1)sc1nncn12	·	2	-2	-1	6	·	·
O=C(Nc1ccccc1)N1CCN(c2nc3ccccc3s2)CC1	-5	-2	1	8	27*	0	0
CC/C(=N\NC(=O)C1CCCC1)c1ccc(Br)cc1	·	3	-2	7	18*	-1	-2
COc1ccc(OC)c(S(=O)(=O)N/N=C\c2ccc3c(c2)OCO3)c1	8	3	-2	1	17*	-1	-1
O=C(NCc1ccc(F)cc1)C1CCCN(S(=O)(=O)c2cccc3nonc23)C1 (stereo not drawn)	1	0	2	5	17*	-1	-4
COc1c2c(cc3ccc(=O)oc13)CCO2	0	2	-1	-2	21*	0	-2
Cc1ccc2nccc(C(=O)N3CCCC(Nc4ccc(F)cc4)C3)c2c1 (stereo not drawn)	4	3	-3	17	18*	-1	-2
Cc1nnc(NC(=O)c2nc(S(=O)(=O)Cc3ccccc3)ncc2Cl)s1	1	-6	2	13	15*	0	-2
CCOc1ccccc1NC(=O)c1cccc(NC2=NC3CS(=O)(=O)CC3S2)c1 (stereo not drawn)	6	6	-1	10	15*	-1	-3
CCOC(=O)C1(C)CCN1C(=O)c1cccc2ccccc12 (stereo not drawn)	·	-1	-1	2	-3	·	·
C=CCn1c(C)cc(C(=O)Cn2nc(C(=O)O)c3ccccc3c2=O)c1C	4	4	-3	16	-5	·	·
O=C(O)C1CSC(c2ccc3c(c2)OCO3)N1 (stereo not drawn)	0	5	-2	5	16*	-1	-5
CC(C)(C)NC(=O)CN(C(=O)CNC(=O)c1cccs1)c1ccccc1F	0	-1	0	3	16*	0	4
O=C(Nc1nc2ccccc2s1)c1ccc(N2CCCCC2)c([N+](=O)[O-])c1	12	-3	-2	8	49*	-1	18*
COCCNC(=O)C1(C)CCN(Cc2ccc3ccccc3c2Br)C1 (stereo not drawn)	·	1	-2	3	-5	·	·
SMILES	AHR act	FXN GAA850 act	MC4R ag barr	MC4R antag cAMP	m5-HT2A agonist	OPRM1 ag	HTR2A ag conf
COc1ccc(-c2cc(C(=O)NC3CCCC3)no2)cc1	6	1	4	3	25*	0	-4
ClN=C1C=CC=CC1=NCl	·	·	·	·	0	·	·
COc1ccc(CCNC(=O)c2ccccc2NC(=O)c2ccco2)cc1OC	4	2	0	8	24*	-1	-3
O=C(OCc1cccc(F)c1)c1ccc2c(=O)n3c(nc2c1)CCC3	0	1	-1	4	18*	-1	-4
Cc1cccc(C(=O)N[C@H](C(=O)Nc2nnc(C3CC3)s2)C(C)C)c1	2	1	1	5	-1	·	·
CC(C)(C)OC(=O)NCCCCCO	-3	2	0	6	1	·	·
CC(C)(C)N(Cc1ccc2c(c1)OCO2)C(=O)/C=C\S(=O)c1ccccc1 (stereo not drawn)	·	-12	-2	-10	19*	-1	2
Cc1cc(Br)ccc1NC(=O)CN(C)C(=O)c1ccc(-n2cncn2)c([N+](=O)[O-])c1	3	1	-2	5	-10	·	·
OCC[C@@H]1C[C@@H](O)[C@H](O)[C@@]2(Cc3ccccc3CO2)O1	0	2	0	4	5	·	·
CCOc1ccc(N2C(=O)CN(C)C2=S)cc1	-2	1	-2	8	0	·	·
O=C(Cc1c(F)cccc1Cl)N1CCN(S(=O)(=O)c2cccc(F)c2)CC1	1	0	-2	2	14*	0	-2
O=C(Nc1ccc(NC(=O)c2cccs2)c(Cl)c1)c1cccs1	-6	5	0	-4	-6	·	·
Cc1ccc(C(=O)Nc2cc(=O)n(C)c(=O)n2C)cc1C	40	-1	-2	4	16*	0	-2
Cc1c(C)c2ccc(OCC(=O)Nc3ccccn3)cc2oc1=O	-1	-1	-3	2	18*	-1	-3
CSc1cccc(NC(=S)N(CCCN2CCCC2)Cc2cccs2)c1	2	0	0	10	43*	-1	15*
Cc1ccc([C@H]2C(C(=O)O)=CCN2S(=O)(=O)c2ccc(C)cc2)cc1	·	·	·	·	7	·	·
CC1(C)C(=O)C=CC(=O)C(C)(C)C(=O)C=CC(=O)C(C)(C)C2=CC=C(O2)C(C)(C)C(=O)C=CC1=O	·	-2	-1	0	-7	·	·
Fc1ccc(CN2CCN(c3ncccn3)CC2)c(F)c1	-1	-1	-1	1	10	·	·
Cc1cccc2sc(NNC(=O)C3=COCCO3)nc12	30	3	0	-12	17*	0	-1

Screening results as filed in PubChem.
